Measurements from different studies.
MMP1: Interstitial collagenase (MMP1, Homo sapiens, UniProt P03956)
CASP9: Caspase-9 (CASP9, Homo sapiens, UniProt P55211)
USP7: Ubiquitin carboxyl-terminal hydrolase 7 (USP7, Homo sapiens, UniProt Q93009)

COc1ccc(S(=O)(=O)N(CC(=O)NO)CC(C)C)cc1
inhibition (MMP1; enzyme activity; inhibitor; 10 µM): 77%

C#Cc1n[nH]c2c(-c3cn([C@@H](C)c4ccccn4)c(=O)[nH]c3=O)cc(F)cc12
inhibition (TGF-beta receptor type-1 (TGFBR1, Homo sapiens, UniProt P36897); enzyme activity; inhibitor; 0.1 µM): 1.5%

O=C(Nc1cccnn1)N1CCN([C@@H]2CCOc3cc(C(F)(F)F)ccc32)CC1
inhibition (CASP9; cell-free assay; 20 µM): -4%

C[C@H](C(=O)N[C@H]1COc2ccccc2[C@@H]1S(C)(=O)=O)c1ccc(F)cc1
inhibition (MMP1; enzyme activity; inhibitor; 10 µM): 13%

CN(C)C(=O)COC(=O)Cc1ccc(OC(=O)c2ccc(NC(=N)N)cc2)cc1
inhibition (USP7; enzyme activity; inhibitor; 10 µM): 0%

COc1ccc(S(=O)(=O)N2CCCCC2)cc1C
inhibition (High affinity choline transporter 1 (SLC5A7, Homo sapiens, UniProt Q9GZV3); ligand displacement; radioligand; 10 µM): < 30%

COCc1c(-c2cc3cc(C)cc(OC)c3s2)c2c(N)ncnn2c1CN1CCNC(=O)C1
inhibition (Calcium-dependent protein kinase 1 (CDPK1, Plasmodium falciparum, UniProt P62344); cell-free assay; competition with immobilised ligand; 1 µM): 93.3%

Cn1cc(-c2cccc(N3CCc4c(sc5c4CC(C)(C)C5)C3=O)c2CO)cc(Nc2ccncn2)c1=O
inhibition (Eukaryotic elongation factor 2 kinase (EEF2K, Homo sapiens, UniProt O00418); enzyme activity; inhibitor; 1 µM): 2%

CCOC(=O)N1C[C@H]2C[C@@H]1C[C@@H]2c1ccc(-c2cc(C(=O)OCC(=O)N(C)C)cc3cc(-c4ccc(C(F)(F)F)cc4)ccc23)cc1
inhibition (P2Y purinoceptor 14 (P2RY14, Homo sapiens, UniProt Q15391); cell-free assay; inhibitor; 10 µM): 12.2%

CCOC(=O)c1ccc(OC(=O)CCCCCNC(=N)N)cc1
inhibition (CASP9; enzyme activity; inhibitor; 10 µM): 7%

Cc1ncc(C)n2nc(/C=C/c3nc(N4CCCC4)cc(N4CCOCC4)n3)nc12
inhibition (MMP1; enzyme activity; inhibitor; 10 µM): 7%

N=C(N)c1ccc2cc(OC(=O)c3ccc(N=C(N)N)cc3)ccc2c1
inhibition (USP7; enzyme activity; inhibitor; 10 µM): 0%

C#Cc1n[nH]c2c(-c3cn([C@@H](C)c4ccccc4)c(=O)[nH]c3=O)cc(F)cc12
inhibition (TRAF2 and NCK-interacting protein kinase (TNIK, Homo sapiens, UniProt Q9UKE5); enzyme activity; inhibitor; 0.1 µM): -0.3%

COC(=O)CC[C@H](NC(=O)[C@H](CC(C)C)NC(=O)OCc1ccccc1)C(=O)N[C@@H](Cc1cnc[nH]1)C(=O)N[C@@H](CC(=O)OC)C(=O)CF
inhibition (CASP9; enzyme activity; inhibitor; 10 µM): 86%

COc1cc(Nc2ncc(F)c(Nc3ccc4c(n3)NC(=O)C(C)(C)O4)n2)cc(OC)c1OC
inhibition (Cyclin-dependent kinase-like 1 (CDKL1, Homo sapiens, UniProt Q00532); binding; competition with immobilised ligand; 10 µM): 84%
